Reference: ChEMBL document CHEMBL1130251, “Enzymatic properties of the unnatural beta-L-enantiomers of 2',3'-dideoxyadenosine and 2',3'-didehydro-2',3'-dideoxyadenosine” (J Med Chem, 1997)

Experiments:
[1] = Inhibitory activity against purine nucleoside phosphorylases from human blood and calf spleen; NS, NI/Ino=nonsubstrate, noninhibitor/inhibitor; type: tissue-based
Outline: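 Purine nucleoside phosphorylase from calf spleen (0.18 unit·mL⁻¹) or human blood (9 units·mL⁻¹) at 37 °C in 50 mM phosphate pH 7.5. Substrate tests used 50 μM nucleoside. Inhibition used 40 μM inosine with 100 μM test compound. Reaction media were analysed by C-18 HPLC.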

[2] = biological target: T1, Adenosine deaminase (Bos taurus) (UniProt P56658); assay: Inhibitory activity against bovine adenosine deaminase; very weak substrate or inhibitor
T1 sequence (whole entry): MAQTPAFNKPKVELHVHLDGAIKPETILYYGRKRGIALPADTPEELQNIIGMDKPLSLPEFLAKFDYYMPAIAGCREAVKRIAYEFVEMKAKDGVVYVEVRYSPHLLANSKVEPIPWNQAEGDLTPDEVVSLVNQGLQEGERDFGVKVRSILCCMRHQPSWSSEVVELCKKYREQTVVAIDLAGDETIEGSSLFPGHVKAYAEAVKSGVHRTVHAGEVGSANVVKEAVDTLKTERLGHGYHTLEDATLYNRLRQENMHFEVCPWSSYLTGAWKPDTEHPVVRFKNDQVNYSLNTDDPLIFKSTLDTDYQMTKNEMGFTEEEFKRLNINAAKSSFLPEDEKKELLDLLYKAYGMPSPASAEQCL
Outline: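 Adenosine deaminase (calf intestinal mucosa, type VIII) at 37 °C in 50 mM phosphate pH 7.5. Substrate tests used 20–80 μM nucleoside and 0.01–1 unit enzyme, with HPLC product analysis. Inhibition was read by UV spectrometry with adenosine 20–100 μM. Ki was taken from Lineweaver–Burk plots assuming competitive inhibition.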

[3] = tested on: Nc1ncnc2c1ncn2[C@H]1C=C[C@@H](CO)O1; assay: Inhibitory activity against human deoxycytidine kinase
Outline: (§1)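 Recombinant human deoxycytidine kinase (expressed in E. coli, purified) at 37 °C. Monophosphate formation measured by C-18 HPLC. Km and Vm from Lineweaver–Burk plots.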

[4] = tested on: Nc1ncnc2c1ncn2[C@H]1CC[C@@H](CO)O1; assay: Inhibitory activity against Cytidine Kinase; outline: as §1

Chain of Deoxycytidine kinase (Homo sapiens), P27707 (P27707 whole entry): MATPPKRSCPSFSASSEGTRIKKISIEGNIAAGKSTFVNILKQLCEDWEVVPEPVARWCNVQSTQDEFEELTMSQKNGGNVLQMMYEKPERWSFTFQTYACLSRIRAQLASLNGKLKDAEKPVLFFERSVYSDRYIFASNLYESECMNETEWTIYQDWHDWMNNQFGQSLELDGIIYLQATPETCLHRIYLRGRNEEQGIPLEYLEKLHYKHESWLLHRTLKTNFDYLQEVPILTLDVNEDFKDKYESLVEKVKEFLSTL

Row | Compound | Km [1] | inhibition [2] | Km [3] [µM] | Km [4] [µM]
1 | Nc1ncnc2c1ncn2[C@H]1CC[C@@H](CO)O1 | NS, NI/Ino |  |  | 
2 | Nc1ncnc2c1ncn2[C@H]1C=C[C@@H](CO)O1 | NS, NI/Ino | very weak substrate or inhibitor |  | 
3 | Deoxycytidine kinase (Homo sapiens), P27707 |  |  | 620 | 220
